Only some compounds are listed: those with a hit (about 2.1% of all), similar ones and a draw of the others.
Runt-SMMHC FRET = blocks binding of human RUNX1 Runt domain to CBFb-SMMHC. Cerulean-Runt/Venus-CBFb-SMMHC FRET ratio 530/480, 1 h. inhibition, % at 20 µM. 220,000 tested, 0.74% active;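 active means mean inhibition across duplicate retests at 20 µM reaching about 50%, limit read from the data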;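 further: inhibitors lower the FRET ratio by blocking Runt binding to CBFb-SMMHC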
proKLK7 act = activates the human kallikrein-7 zymogen; purified proKLK7, EDANS-DABCYL substrate fluorescence; 100% is mature enzyme control, 0% vehicle; activation, % at 7 µM; 370,000 tested, 0.9% active;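 active means activation above the mean of all tested compounds plus 3 SD, computed per campaign excluding outliers beyond control limits, cut at about 13% in these data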
MEX-5 binding = C. elegans MEX-5 TCR-2 RNA binding activity; Q9XUB2; MEX-5/FITC-TCR2 RNA binding, fluorescence polarization; stronger effect = lower value; activity score (negative = inhibition of binding), % at 10 µM; 300,000 tested, 0.38% active; AID 1832;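 active means inhibition past about -25% in most replicates, and total fluorescence under double the plate's negative control median, limit read from the data; inconclusive means replicates evenly split on the limit, or fluorescence at least double controls; inactive means too little inhibition in most replicates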
Target sequence (Q9XUB2 whole entry, looked up): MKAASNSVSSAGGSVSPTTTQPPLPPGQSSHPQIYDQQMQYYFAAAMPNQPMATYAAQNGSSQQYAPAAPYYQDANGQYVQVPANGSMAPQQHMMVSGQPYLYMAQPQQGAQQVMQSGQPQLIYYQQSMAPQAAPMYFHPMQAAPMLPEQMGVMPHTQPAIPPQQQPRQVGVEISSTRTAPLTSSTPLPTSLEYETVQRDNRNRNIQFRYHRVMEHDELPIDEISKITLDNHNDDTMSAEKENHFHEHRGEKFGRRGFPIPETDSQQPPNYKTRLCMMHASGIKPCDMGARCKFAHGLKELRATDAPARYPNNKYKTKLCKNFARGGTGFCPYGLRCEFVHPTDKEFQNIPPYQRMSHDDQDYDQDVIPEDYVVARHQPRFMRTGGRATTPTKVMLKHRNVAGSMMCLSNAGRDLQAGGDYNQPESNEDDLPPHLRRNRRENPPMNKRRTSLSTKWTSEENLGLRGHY
RanGTP-Imp inh = inhibitors of RanGTP-importin-beta interaction, primary screen, biochemical, FRET, CFP-Ran, YFP-importin-beta, homogeneous. 300,000 tested, 1.1% active. cell-free CFP-Ran/YFP-importin-beta FRET ratio. AID 2216. inhibition, % (no concentration beside the values);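 active means more than half of the replicate wells show a fall in the fluorescence ratio signal beyond about 16%, limit read from the data, passing the limit was not always enough; inconclusive means exactly half of the replicate wells pass the set limit; inactive means fewer than half of replicates pass the limit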
Runt-CBFb FRET = inhibitors of human RUNX1 Runt domain binding to CBFb; Q01196+Q13951; Cerulean-Runt/Venus-CBFb FRET ratio 530/480, 1 h; inhibition, % at 20 µM; 220,000 tested, 0.46% active;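 active means inhibition over about 50% at 20 µM in the single-dose screen, limit read from the data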
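Measured by: fluorescence energy transfer, 422 nm excitation, 530/480 nm emission; test system: Cerulean-tagged RUNX1 Runt domain (FRET donor) fusion protein; buffer or medium: Tris pH 7.5 buffer with BSA; compound: one dose, 20 µM compound, 1% DMSO; times: two 1 h room-temperature incubations shielded from light; benchmarks: unlabeled CBFb 5 µM, positive control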
Numbers stand for hits; . = inactive; ? = inconclusive; / = no result given.

SMILES	Runt-SMMHC FRET	proKLK7 act	MEX-5 binding	RanGTP-Imp inh	Runt-CBFb FRET
O=C(Nc1ccc(S(=O)(=O)N2CCCC2)cc1)c1cccnc1Cl	/	.	.	.	/
CN(C)/C(=N\S(=O)(=O)c1ccccc1)c1ccccc1	/	.	.	.	/
NC(=O)c1sc2nc(-c3ccccc3)c3c(c2c1N)CCCC3	.	.	.	.	/
Cc1ccccc1CC(=O)Nc1nnc(-c2cccnc2)s1	/	.	/	/	/
O=Cc1sc([O-])nc1-[n+]1ccc2ccccc2c1	.	/	.	28	.
CC1(C)Cc2c(sc3nc(C4CC4)n(N)c(=O)c23)CO1	.	.	.	.	98
CC(C)C1Cc2c(sc(NC(=S)NC(=O)c3ccccc3)c2C#N)CO1 (configuration not stated)	.	.	.	?	.
N#Cc1ccc(NC(=O)Nc2ccc(Cl)cc2)cc1	.	.	.	.	.
CCC1CCCCN1C(=O)COC(=O)COc1ccc(Br)cc1 (configuration not stated)	/	.	/	/	/
CCn1c(=O)cc(OCC(=O)N2CCCC2)c2ccccc21	.	.	.	.	.
CCCn1nc(NC(=O)c2cccs2)c2cc3cc(C)ccc3nc21	80	.	.	72	.
CCn1nc(NC(=O)c2ccncc2)c2cc3ccc(C)cc3nc21	.	.	.	24	.
CN(C)CCN(C)Cc1c2ccccc2c(CN(C)CCN(C)C)c2ccccc12	/	.	-64	.	/
Cc1ccc(CNC(=O)/C(C#N)=C\c2ccc(N(C)C)cc2)cc1	61.3	/	-60.4	71.5	.
Cc1cccc(NC(=O)CN2C(=O)N/C(=C\c3ccc(-c4cccc(C(=O)O)c4)o3)C2=O)c1	80.2	.	.	25.6	85.3
CCCC(=O)NNC(=O)CCC(=O)NCc1ccccc1	.	.	.	.	.
COc1ccccc1NC(=O)C1CCCN1C(=O)NC1CCCCC1 (configuration not stated)	/	.	.	.	/
CCC(C)[C@@H](N)C(=O)N/N=C/c1cccc2nccnc12 (some centres not stated)	.	/	-40.7	.	.
COc1cccc(OCCCn2cc(/C=C3/C(=N)N4C=C(C)SC4=NC3=O)c3ccccc32)c1	.	.	-29.2	.	.
Cc1cc2cc3c(=O)[nH]c(=O)cc-3n(CC(O)C(O)C(O)CO)c2cc1C (configuration not stated)	/	.	/	/	/
CC(=O)N(C(C)=O)c1c(C#N)c(C)n(-c2ccccc2)c1C(=O)c1ccccc1	.	.	.	.	.
CC(C)N1CCc2c(sc(NC(=S)NC(=O)c3ccccc3)c2C#N)C1	60	.	.	162	.
CCc1ccc(-c2cn3nc(-c4ccccc4)cnc3n2)cc1	.	.	.	21	.
COC(=O)c1c(NC(=O)Cc2ccccc2)sc2c1CCN(C(C)C)C2	/	.	.	.	/
CCOC(=O)C1=NS(=O)(=O)NC(C)=C1	/	.	/	/	/
SMILES	Runt-SMMHC FRET	proKLK7 act	MEX-5 binding	RanGTP-Imp inh	Runt-CBFb FRET
CCc1nnc(NS(=O)(=O)c2ccc(N/C=C/C(=O)c3ccc(OC)cc3)cc2)s1	50	.	.	.	.
CCOC(=O)Oc1ccc2c(=O)c(Oc3cc(C)cc(C)c3)coc2c1	.	35.9	.	.	.
CC(C)c1cc(=O)oc2c3c4c(cc12)CCCN4CCC3	.	.	.	29	.
CCCC(=O)NC(Nc1ccccc1F)C(Cl)(Cl)Cl (configuration not stated)	.	/	.	.	67.0
COc1cccc(C2C=C(c3ccc(Br)s3)Nc3ncnn32)c1OC (configuration not stated)	63	/	.	.	.
Oc1ccc(-c2ccccc2)cc1CN1CCCCCC1	/	.	.	.	/
CN1CCc2c(sc(N)c2C(=O)O)C1	143.6	.	.	50.1	75.0
N#C/C(=C/c1ccc(-c2cc(C(=O)O)cc(C(=O)O)c2)o1)c1nc2ccccc2s1	69	/	.	.	85
N#Cc1c(-c2cccs2)cc(-c2cccs2)[nH]c1=O	80	.	.	45	86
O=C1OC(/C(=C\Nc2cc(Cl)ccc2O)[N+](=O)[O-])c2ccccc21 (configuration not stated)	.	.	-26	.	.
O=[N+]([O-])c1ccc(Nc2ccccc2O)c2nonc12	/	.	-36	.	/
CC(=O)Nc1cccc(OCCCOc2cccc([N+](=O)[O-])c2)c1	/	.	/	/	/
CCCCC(=O)Nc1ccc(NC(=O)c2cnccn2)cn1	.	.	.	172	.
Cc1cc(C)c2cc(C#N)c(NCCCN)nc2c1	/	.	/	/	/
O=c1oc2ccc3ccccc3c2cc1-c1nc2ccccc2o1	/	.	-76	126	/
N#C/C(=C\c1c(N2CCCCC2)nc2ccccn2c1=O)C(=O)NC1CCS(=O)(=O)C1 (configuration not stated)	81	.	.	80	.
O=S1(=O)c2c(cccc2N2CCC[C@H]2CO)O[C@@H]2CCN1C2	/	.	/	/	/
C=CCc1cc(/C=C/c2nc(O)c([N+](=O)[O-])c(=O)[nH]2)cc(OC)c1O	80	.	.	34	.
c1ccc2nc(-c3ccc(N4CCOCC4)cc3)ccc2c1	.	.	.	.	.
CCOC(=O)Oc1ccc2c(=O)c(Oc3cccc(C)c3)coc2c1	.	75.9	.	.	/
CCOC(=O)c1c(NC(=S)Nc2ccccc2)sc2c1CC(C)(C)SC2	.	.	.	.	.
CC1CCCN(Cc2c(O)ccc3c4c(c(=O)oc23)CCCC4)C1 (configuration not stated)	79	101	.	.	.
O=C(O)COc1ccc2c(c1)O/C(=C\c1cccs1)C2=O	56	.	.	.	.
Fc1ccc(C2CC(c3cccs3)=NN2c2ccccc2)cc1 (configuration not stated)	79	.	.	.	.
Cc1ccc(S(=O)(=O)c2cc3c(=O)n4ccccc4nc3n(Cc3ccco3)c2=N)cc1C	.	.	.	75.8	.
SMILES	Runt-SMMHC FRET	proKLK7 act	MEX-5 binding	RanGTP-Imp inh	Runt-CBFb FRET
COC(=O)[C@H]1[C@H]2C[C@H]3c4[nH]c5ccccc5c4CCN3C[C@H]2CC[C@@H]1O	/	.	.	42.9	/
CC(C)(C)C(=O)OC12CCCN(C1)/C(=C/c1ccc(Cl)cc1)C2 (configuration not stated)	/	.	/	/	/
c1cc2ccc3ccc(CN4CCOCC4)c4ccc(c1)c2c34	.	.	.	45	/
CCc1cc(=O)oc2c(C)c(OCC(=O)NCc3ccccn3)ccc12	/	.	/	.	/
CCCCNC(=O)COC(=O)c1c2c(nc3ccccc13)/C(=C/c1cccs1)CC2	.	.	/	/	.
COc1ccc(C2CC(c3cccs3)=NN2S(C)(=O)=O)cc1OC (configuration not stated)	.	.	/	/	.
C=CCNc1sc(C(=O)c2ccccc2)c(N)c1C#N	.	.	.	.	.
O=C(Nc1ccc(N2CCOCC2)c(F)c1)c1cccs1	/	.	.	16	/
Cc1[nH]nc2c1C(c1ccc(-c3ccc(Cl)cc3)o1)C(C#N)=C(N)O2 (configuration not stated)	.	.	.	.	.
CC1=C(C(=O)N(C)C)CC(CC(=O)NC2CCCCC2)C(=O)N1Cc1ccccc1 (configuration not stated)	/	.	/	/	/
Cc1ccc(CN(C)C(=O)c2cc(S(=O)(=O)N3CCOCC3)ccc2F)o1	/	.	/	/	/
